Reference: ChEMBL document CHEMBL3243957, “Synthesis and screening of 8-(4'-thiazolyl)purines” (J Med Chem, 1978)
Calls of active or inactive are those of the source. The rule behind the calls is not given here.

Key:
[1] = tested on: Lymphocyte; test: Immunopotentiation activity in human lymphocytes assessed as increase in cell proliferation at 1 to 100 ug/ml by [3H]thymidine incorporation assay in absence of mitogen phytohemagglutinin; format: functional, cell-based
Method in brief: (§1)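 Lymphocytes were cultured with compound at 1, 10 and 100 µg/mL, with or without a suboptimal concentration of the lectin mitogen phytohemagglutinin. Proliferation was read as tritiated thymidine incorporation.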

[2] = tested on: Mus musculus; test: Antitumor activity against mouse S180J cells allografted in CD-1 mouse assessed as tumor regression at 16 mg/kg, ip administered six times in consecutive days starting a day after tumor cell inoculation measured 42 days after start of drug treatment; format: functional, organism-based; design: dose 16 mg/kg
Method in brief: (§2)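 Female CD-1 mice, in groups of six, were inoculated with 7.5 × 10^5 tumor cells. Starting the day after inoculation, the agent was given ip as a carboxymethylcellulose suspension in saline, once daily for six consecutive days, at different dosages.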

[3] = tested on: Mus musculus; test: Antitumor activity against mouse S180J cells allografted in CD-1 mouse assessed as tumor regression at 1 mg/kg, ip administered six times in consecutive days starting a day after tumor cell inoculation measured 42 days after start of drug treatment; format: functional, organism-based; design: dose 1 mg/kg; method in brief: as §2
[4] = tested on: Lymphocyte; test: Inhibition of phytohemagglutinin-induced human lymphocytes proliferation at 100 ug/ml by [3H]thymidine incorporation assay; format: functional, cell-based; method in brief: as §1
[5] = tested on: Mus musculus; test: Antitumor activity against mouse S180J cells allografted in CD-1 mouse assessed as tumor regression at 32 mg/kg, ip administered six times in consecutive days starting a day after tumor cell inoculation measured 42 days after start of drug treatment; format: functional, organism-based; design: dose 32 mg/kg; method in brief: as §2
[6] = tested on: Mus musculus; test: Antitumor activity against AKR mouse leukemia assessed as increase in survival time at 0.2 to 20 mg/kg, sc; format: functional, organism-based
Method in brief: (§3)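 AKR leukemia-bearing mice were dosed at 0.2, 2.0 and 20 mg/kg, each given by intraperitoneal, oral or subcutaneous routes. The read-out was increase in survival time.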

[7] = tested on: Mus musculus; test: Antitumor activity against mouse S180J cells allografted in ip dosed CD-1 mouse assessed as tumor regression administered six times in consecutive days starting a day after tumor cell inoculation measured 42 days after start of drug treatment; format: functional, organism-based; method in brief: as §2
[8] = tested on: Lymphocyte; test: Immunopotentiation activity in human lymphocytes assessed as increase in cell proliferation at 1 to 100 ug/ml by [3H]thymidine incorporation assay in presence of mitogen phytohemagglutinin; format: functional, cell-based; method in brief: as §1
[9] = tested on: Mus musculus; test: Antitumor activity against mouse S180J cells allografted in CD-1 mouse assessed as tumor regression at 4 mg/kg, ip administered six times in consecutive days starting a day after tumor cell inoculation measured 42 days after start of drug treatment; format: functional, organism-based; design: dose 4 mg/kg; method in brief: as §2
[10] = tested on: Mus musculus; test: Antitumor activity against AKR mouse leukemia assessed as increase in survival time at 0.2 to 20 mg/kg, ip; format: functional, organism-based; method in brief: as §3
[11] = tested on: Mus musculus; test: Antitumor activity against AKR mouse leukemia assessed as increase in survival time at 0.2 to 20 mg/kg, po; format: functional, organism-based; method in brief: as §3
[12] = tested on: Mus musculus; test: Antitumor activity against mouse S180J cells allografted in CD-1 mouse assessed as tumor regression at 10 to 100 mg/kg, ip administered six times in consecutive days starting day after tumor cell inoculation measured 42 days after start of drug treatment; format: functional, organism-based; method in brief: as §2
[13] = tested on: L1210; test: Antitumor activity against mouse L1210 cells allografted in mouse assessed as increase in host survival time at 125 mg/kg administered qd for 6 days relative to control; format: functional
Method in brief: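 L1210 mouse leukemia in mice, dosed daily (qd) over a 1 to 125 mg/kg range. Read-out was survival time of treated versus control mice, given as % T/C. Procedure follows previously described methods.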

[14] = tested on: Mus musculus; test: Toxicity in mouse L1210 cells allografted mouse up to 500 mg/kg administered qd for 5 days; format: organism-based; design: dose 500 mg/kg; details: in vivo, 120 h
[15] = tested on: Human alphaherpesvirus 1; test: Antiviral activity against HSV-1 infected in african green monkey Vero cells assessed as inhibition of viral replication at 100 ug/ml (reference value: 1.2 x 10^6 PFU/ml); format: functional
[16] = tested on: Human alphaherpesvirus 1; test: Antiviral activity against HSV-1 infected in african green monkey Vero cells assessed as inhibition of viral replication at 1 ug/ml (reference value: 1.2 x 10^6 PFU/ml); format: functional
[17] = tested on: Human alphaherpesvirus 1; test: Antiviral activity against HSV-1 infected in african green monkey Vero cells assessed as inhibition of viral replication at 10 ug/ml (reference value: 1.2 x 10^6 PFU/ml); format: functional
[18] = tested on: Human alphaherpesvirus 1; test: Antiviral activity against HSV-1 infected in african green monkey Vero cells assessed as inhibition of viral replication at 1 ug/ml (reference value: 2.7 x 10^5 PFU/ml); format: functional
[19] = tested on: Human alphaherpesvirus 1; test: Antiviral activity against HSV-1 infected in african green monkey Vero cells assessed as inhibition of viral replication at 10 ug/ml (reference value: 2.7 x 10^5 PFU/ml); format: functional
[20] = tested on: Mus musculus; test: Antitumor activity against mouse S180J cells allografted in CD-1 mouse assessed as tumor regression at 30 mg/kg, ip administered six times in consecutive days starting a day after tumor cell inoculation measured 42 days after start of drug treatment; format: functional, organism-based; design: dose 30 mg/kg; method in brief: as §2
[21] = tested on: Human alphaherpesvirus 1; test: Antiviral activity against HSV-1 infected in african green monkey Vero cells assessed as inhibition of viral replication at 100 ug/ml (reference value: 2.7 x 10^5 PFU/ml); format: functional
[22] = tested on: Mus musculus; test: Antitumor activity against mouse S180J cells allografted in CD-1 mouse assessed as tumor regression at 100 mg/kg, ip administered six times in consecutive days starting a day after tumor cell inoculation measured 42 days after start of drug treatment; format: functional, organism-based; design: dose 100 mg/kg; method in brief: as §2

Sc1ncnc2[nH]c(-c3cscn3)nc12
Activity [1]: inactive | inhibition [2]: inactive | inhibition [3]: inactive | inhibition [4]: Active | inhibition [5]: inactive | Activity [6]: inactive | inhibition [7]: Active | Activity [8]: inactive | inhibition [9]: inactive | Activity [10]: inactive | Activity [11]: inactive

c1ncc2nc(-c3cscn3)[nH]c2n1
Activity [1]: inactive | inhibition [4]: Active | inhibition [12]: inactive | Activity [8]: inactive

ONc1ncnc2[nH]c(-c3cscn3)nc12
T/C [13]: 129% | Activity [14]: Non-toxic

Clc1ncnc2[nH]c(-c3cscn3)nc12
Activity [1]: inactive | PFU/ml [15]: 2200000 | inhibition [4]: Active | PFU/ml [16]: 4000000 | Activity [8]: inactive | PFU/ml [17]: 2500000

Oc1ncnc2[nH]c(-c3cscn3)nc12
Activity [1]: inactive | inhibition [4]: Active | Activity [8]: inactive

Nc1ncnc2[nH]c(-c3cscn3)nc12
Activity [1]: inactive | PFU/ml [18]: 320000 | PFU/ml [19]: 850000 | inhibition [4]: Active | inhibition [12]: inactive | inhibition [20]: inactive | Activity [8]: inactive | PFU/ml [21]: 920000

Nc1nc(S)c2nc(-c3cscn3)[nH]c2n1
Activity [1]: inactive | PFU/ml [15]: 820000 | inhibition [4]: Active | inhibition [22]: inactive | inhibition [7]: Active | inhibition [20]: inactive | PFU/ml [16]: 3500000 | Activity [8]: inactive | PFU/ml [17]: 5300000
